This excerpt belongs to a sample that is enriched for hits.
HUVEC prolif 384 – inhibitors of HUVEC proliferation, primary screen, cell-based, 384-well; AID 648, 2007; viability, % at 10 µM (by protocol); 1.1% of 86,000 active; CellTiter-Glo luminescence, 72 h; active compounds read low;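 active = viability at or below 30%; inactive = viability above 30%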
bCat KO growth – primary screen for growth suppressors in beta-catenin knockout HCT116 cells (colon tumor, human) | 1.5% of 140,000 active | HCT116 beta-catenin knockout viability, CellTiter-Glo, 60 h; active compounds read low | viability, % at 10 µM;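 active = viability at or under a set limit, the compound median less 4 SD, cut at about 6% in these data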
HCT116 PTEN-null – growth suppression of PTEN-null HCT116, primary screen, cell-based, CellTiter-Glo | HCT116 PTEN-null viability, 60 h; active compounds read low | viability, % at 10 µM | 1.2% of 140,000 active | AID 827, 2007;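 active = viability at or below a set limit, 4 SD under the median of all tested compounds, cut at about 3.7% in these data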;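 note: PTEN knockout HCT116 line with beta catenin targeted HCT116 as companion control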
Pyk2 oligo antag – antagonists of Pyk2 self-association, primary screen, Q293 cells, FERM NanoBiT luminescence, HTS. active compounds read low. Protein-tyrosine kinase 2-beta (Homo sapiens), Q14289. AID 1347419, 2020. z-score (the deposit names both 25 µM and 10 µM). 0.83% of 99,000 active;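 active = Z-score of -3 or lower, scaled per plate to the spread of control and sample wells; inactive = z-score above -3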;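 note: negative z-score means lost luminescence so less FERM oligomerization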
Target sequence (Q14289 whole entry, looked up): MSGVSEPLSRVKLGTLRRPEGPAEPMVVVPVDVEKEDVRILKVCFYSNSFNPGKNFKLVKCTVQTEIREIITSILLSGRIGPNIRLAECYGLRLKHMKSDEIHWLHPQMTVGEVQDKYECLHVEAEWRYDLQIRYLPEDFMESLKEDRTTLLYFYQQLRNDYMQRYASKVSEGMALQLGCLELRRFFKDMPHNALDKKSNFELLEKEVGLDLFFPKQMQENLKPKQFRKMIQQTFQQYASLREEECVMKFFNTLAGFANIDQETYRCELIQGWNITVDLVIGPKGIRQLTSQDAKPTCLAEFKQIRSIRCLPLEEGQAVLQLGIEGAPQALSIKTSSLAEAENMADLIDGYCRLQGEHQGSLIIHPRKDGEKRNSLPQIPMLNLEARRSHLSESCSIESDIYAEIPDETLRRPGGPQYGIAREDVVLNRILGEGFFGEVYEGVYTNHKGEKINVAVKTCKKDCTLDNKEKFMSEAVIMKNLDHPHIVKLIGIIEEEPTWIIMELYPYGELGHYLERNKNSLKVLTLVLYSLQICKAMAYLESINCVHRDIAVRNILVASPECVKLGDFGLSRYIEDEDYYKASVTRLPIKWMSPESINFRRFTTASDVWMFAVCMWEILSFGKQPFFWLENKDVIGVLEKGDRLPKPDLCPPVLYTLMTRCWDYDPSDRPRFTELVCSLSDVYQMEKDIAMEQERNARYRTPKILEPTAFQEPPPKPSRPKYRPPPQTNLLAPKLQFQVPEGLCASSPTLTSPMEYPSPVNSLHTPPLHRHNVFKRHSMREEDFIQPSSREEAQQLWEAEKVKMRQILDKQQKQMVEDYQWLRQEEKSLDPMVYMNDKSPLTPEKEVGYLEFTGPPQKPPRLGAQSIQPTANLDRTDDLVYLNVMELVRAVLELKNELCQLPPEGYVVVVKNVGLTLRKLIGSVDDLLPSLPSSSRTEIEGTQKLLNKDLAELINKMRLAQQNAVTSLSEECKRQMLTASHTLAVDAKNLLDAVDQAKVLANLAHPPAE
H69AR inhibit – proliferation blockers of H69AR lung cancer cells, primary screen, cell-based, human, 86K library; 6% of 85,000 active; viability, % at 10 µM; H69AR lung tumor viability, ATP luminescence, 72 h; active compounds read low;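 active = viability at or below 40%; inactive = viability above 40%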;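 note: multidrug resistant small cell line overexpressing MRP-1 efflux transporter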
Lung fibro prol – antiproliferative effect on LL 47 fibroblasts – human, LL 47 cells, CellTiter-Glo luminescence, primary screen | AID 719, 2007 | viability, % at 10 µM | LL 47 human lung fibroblast viability, ATP luminescence; active compounds read low | 1.1% of 85,000 active;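 active = viability at or below 50% in the single dose screen; inactive = viability above 50%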;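 note: compound exposure lasted 72 h before the ATP readout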
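material = human LL 47 lung fibroblast cells | dosing = compounds added from tenfold dosing solution, 0.1% DMSO final | timing = overnight cell rest, 72 h compound treatment at 37 °C | measured by = CellTiter-Glo luminescence measuring cellular ATP | evaluation = % viability versus median cells-only luminescence | control set = cell-only wells, no compound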
Each line names hits and unclear results; the compound was inactive in the other large screens.

O=C1CCC2(C(=O)O)Sc3ccccc3N12 (configuration not stated)	none (no result: HUVEC prolif 384, H69AR inhibit, Lung fibro prol)
CCOC(=O)c1[nH]c(C)c(C(=O)c2cc(F)ccc2F)c1C	H69AR inhibit 29.8
CCc1c(C)sc2nc(C(C)C)nc(SCC(=O)N3CCc4ccccc4C3)c12	none (no result: HUVEC prolif 384, Pyk2 oligo antag, H69AR inhibit, Lung fibro prol)
Cn1ncc(N=Cc2ccccc2)c1C(=O)Nc1cccc(Cl)c1	H69AR inhibit 38
O=C(/C=C/c1c(Cl)cccc1Cl)n1cccn1	H69AR inhibit 26.3
CC(C)c1ccc(N(CC(=O)Nc2ccc(S(=O)(=O)N3CCOCC3)cc2)S(C)(=O)=O)cc1	H69AR inhibit 30
CCOC(=O)C1(CC/C(C)=N\NC(N)=O)CC(C)(C)OC1=O (configuration not stated)	none (no result: HUVEC prolif 384, H69AR inhibit, Lung fibro prol)
CCOC(=O)c1ccc(S(=O)(=O)Nc2ccc3cn[nH]c3c2)cc1	Pyk2 oligo antag -3
CCOc1ccc(-c2c(C(=O)N/N=C/c3ccc(OC)cc3)nnn2-c2nonc2N)cc1	none (no result: HUVEC prolif 384, H69AR inhibit, Lung fibro prol)
COc1cc(OC)cc(C(=O)NNC(=O)NC2CCCCC2)c1	none (no result: HUVEC prolif 384, H69AR inhibit, Lung fibro prol)
CCOc1ccc(-c2nc(N)ncc2-c2ccccc2)c(O)c1	H69AR inhibit 28
O=C(CSC1=NCCS1)Nc1nc2c(s1)CCCC2	H69AR inhibit 17
COc1ccc(-c2ccccc2)cc1NCc1ccc(OC)c(OC)c1	none (no result: HUVEC prolif 384, Pyk2 oligo antag, H69AR inhibit, Lung fibro prol)
Cc1ccc(-c2cc(C(=O)N/N=C/C=C/c3ccccc3)n[nH]2)s1	none (no result: HUVEC prolif 384, Pyk2 oligo antag, H69AR inhibit, Lung fibro prol)
Cc1ccc(N(CC(=O)Nc2ccc3c(c2)OCCO3)S(=O)(=O)c2c(C)noc2C)cc1	none
Cc1cc(C)n(-c2nc(NC(C)(C)C)nc(NC(C)(C)C)n2)n1	bCat KO growth 4.6 (no result: HUVEC prolif 384, H69AR inhibit, Lung fibro prol)
Cc1nn(Cc2c(F)c(F)c(F)c(F)c2F)c(C)c1NC(=O)c1ccc(COc2ccc(Cl)cc2Cl)o1	bCat KO growth 4.7 (no result: HUVEC prolif 384, Pyk2 oligo antag, H69AR inhibit, Lung fibro prol)
Cc1ccc(-c2noc(CCC(=O)NC3CCN(Cc4ccccc4)CC3)n2)cc1	none
Cc1nc2ccccc2c(=O)n1/N=C/c1ccc(N(C)C)cc1	none
Cc1ccc(NC(=O)c2ccc(N/N=C/c3cccc(O)c3)c([N+](=O)[O-])c2)cc1	bCat KO growth 2.9, HCT116 PTEN-null 1.9 (no result: HUVEC prolif 384, H69AR inhibit, Lung fibro prol)
COc1ccc(-c2ccc(C#N)c(SCC(=O)Nc3sc4c(c3C#N)CCC4)n2)cc1OC	HUVEC prolif 384 8.7, H69AR inhibit 1.0
CC(C)(C)C1CCc2c(sc(NC(=O)CSc3ncn[nH]3)c2C#N)C1 (configuration not stated)	none
COc1ccc(C(=O)Oc2cccc(/C=N/NC(N)=S)c2)cc1	none (no result: HUVEC prolif 384, Pyk2 oligo antag, H69AR inhibit, Lung fibro prol)
CCSc1nnc(NC(=O)CSc2nc3c(cc2C#N)CCCC3)s1	Pyk2 oligo antag -3.18 (no result: HUVEC prolif 384, H69AR inhibit, Lung fibro prol)
O=C1CCCCCCC1Sc1ccccc1[N+](=O)[O-] (configuration not stated)	none (no result: HUVEC prolif 384, H69AR inhibit, Lung fibro prol)
COc1cc(-c2nc(-c3ccc(NC(=O)c4ccc(Br)o4)cc3)no2)cc(OC)c1OC	H69AR inhibit 4.5
CCc1c(C(=O)Nc2ccc(OC)cc2)[nH]c(C)c1C(C)=O	H69AR inhibit 26.4
CCOC(=O)c1ccc(NC(=O)CN(c2ccc(C)cc2)S(=O)(=O)c2c(C)n[nH]c2C)cc1	Pyk2 oligo antag -3.38
c1ccc(-n2ncc3c(NCc4cccnc4)ncnc32)cc1	none
CCOC(=O)c1c(C)[nH]c(C(=O)OCC(=O)Nc2cc(C)c(Cl)cc2OC)c1C	bCat KO growth 1.6, HCT116 PTEN-null 1.5 (no result: HUVEC prolif 384, H69AR inhibit, Lung fibro prol)
C=CCNC(=O)COc1ccc(Br)cc1Cl	none
COc1cccc(CNc2cccc3cccnc23)c1O	none
Cc1ccc(C)c(OCC(=O)Nc2ccc3c(c2)OCO3)c1C	H69AR inhibit 21
CC(C)CNC(=O)c1cccc(NC(=O)Cc2ccc(Br)cc2)c1	none (no result: HUVEC prolif 384, H69AR inhibit, Lung fibro prol)
Cc1ccc(NC(=O)CCn2nc([N+](=O)[O-])cc2C)nc1	none (no result: HUVEC prolif 384, Pyk2 oligo antag, H69AR inhibit, Lung fibro prol)
O=C(CCCc1nc(-c2ccccc2Cl)no1)NCc1cccnc1	H69AR inhibit 39.0
CC(NC(=S)Nc1ccc(Cl)cc1)C(c1ccccc1)N1CCOCC1 (configuration not stated)	none (no result: HUVEC prolif 384, Pyk2 oligo antag, H69AR inhibit, Lung fibro prol)
CCOCC(=O)Nc1c(C(=O)Nc2ccccc2OC)oc2ccccc12	none (no result: HUVEC prolif 384, H69AR inhibit, Lung fibro prol)
Cc1nc(Cl)c(C(=O)NC(=O)Nc2cccc(C(F)(F)F)c2)c(C)c1[N+](=O)[O-]	H69AR inhibit 6.7
O=C(Nc1ccc2oc(-c3ccccc3)nc2c1)c1cccs1	H69AR inhibit 38.5
COC(=O)c1ccc(C(=O)OC)c(NC(=O)COC(=O)C2CC2C)c1 (configuration not stated)	none (no result: HUVEC prolif 384, H69AR inhibit, Lung fibro prol)
COc1cc(NC(=O)c2cc(-c3cccc(O)c3)on2)cc(OC)c1OC	H69AR inhibit 28.0 (no result: Pyk2 oligo antag)
COc1ccc(N2CCN(C(=O)Cn3nnc(-c4ccc(OC)c(OC)c4)n3)CC2)cc1	H69AR inhibit 15
Cc1nc2ccccc2c(=O)n1/N=C/c1c(O)ccc2oc3c(c12)CCCC3	bCat KO growth 4.9, HCT116 PTEN-null 3.0
COC(=O)c1ccc(N=NNc2cccc(Br)c2)cc1	none (no result: HUVEC prolif 384, Pyk2 oligo antag, H69AR inhibit, Lung fibro prol)
Cc1cccnc1NC(=O)c1c(O)c2ccccc2n(C)c1=O	H69AR inhibit 5.4
Cn1c(=O)[nH]c(=O)c2[nH]c(N(Cc3ccccc3)Cc3ccccc3)nc21	Pyk2 oligo antag -3.2
O=C(NCC1CCCO1)c1c(O)c2cccc3c2n(c1=O)CCC3 (configuration not stated)	none (no result: HUVEC prolif 384, H69AR inhibit, Lung fibro prol)
COc1cc(C(=O)Nc2nc(-c3cccs3)cs2)cc(OC)c1OC	Pyk2 oligo antag -4.31, H69AR inhibit 13.7
Cc1ccc2nc(-c3sc4nc(C)cc(C)c4c3N)[nH]c2c1	H69AR inhibit 15
COc1ccc(Nc2ncnc3c2cnn3Cc2ccccc2)cc1	none (no result: bCat KO growth, HCT116 PTEN-null)
CCN1/C(=C/c2ccc3cccc(C)c3[n+]2CC)Sc2ccccc21	bCat KO growth 1.7, HCT116 PTEN-null 2.0 (no result: HUVEC prolif 384, H69AR inhibit, Lung fibro prol)
c1cnc2c(SCc3ccc(-c4nnco4)cc3)cccc2c1	none
CCC(=O)NC(c1ccccc1OC)c1ccc2cccnc2c1O (configuration not stated)	HUVEC prolif 384 4.1, bCat KO growth 3.9, HCT116 PTEN-null 2.7, H69AR inhibit 1.8, Lung fibro prol 11
CC(C)(C)OC(=O)N1CC=C2C(C#N)=C(N)C(C#N)(C#N)C(c3cccs3)C2C1 (configuration not stated)	H69AR inhibit 23
Cc1cc(C)c(-c2c(O)c3cccc4c3n(c2=O)CCC4)c(C)c1	none
Cc1cccc(C)c1NC(=O)CC(NCCc1ccccc1)C(=O)O (configuration not stated)	none (no result: HUVEC prolif 384, H69AR inhibit, Lung fibro prol)
O=C(Nc1ccc2oc(-c3ccccc3)nc2c1)c1ccncc1	none
Cc1occc1-c1nnc(SCC(=O)NCc2cccs2)n1-c1ccc(F)cc1	HUVEC prolif 384 29
CC(=O)c1c(C)[nH]c(C(=O)N2CCc3ccccc32)c1C	none
CCOCCCNC(=O)C1CCN(c2cc(C)nc3c(-c4ccc(OC)c(OC)c4)c(C)nn23)CC1	H69AR inhibit 33

High-throughput results deposited in PubChem by several laboratories.
